Experimental findings from ChEMBL document CHEMBL3259621, “Novel merosesquiterpene exerts a potent antitumor activity against breast cancer cells in vitro and in vivo” (Eur J Med Chem, 2014) are described below.

pIC50: −log10 of the molar value. Calls of active or inactive are those of the source. No cut-off for these calls is given here.

In experiment [1] the test system is MCF7. Kind of experiment: Induction of apoptosis in human MCF7 cells assessed as reduction in phosphorylated pRb expression at 2 uM after 16 hrs by Western blotting analysis relative to control. In kind it is functional. Details: scale not given: the % may be the effect or the level left. Put shortly: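 MCF-7 seeded at 5 × 10⁴ cells/cm², exposed after 24 h to 2 µM for 0, 4, 8, 16 and 24 h. Lysed in SDS sample buffer, run on 12% acrylamide gels, transferred to nitrocellulose and blocked with 5% milk. Primary antibodies overnight at 4 °C (total or phospho-pRb, β-actin), secondary 1 h at room temperature, ECL chemiluminescence detection.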
(Immunoblotting shows a protein as a band on a membrane.)

In experiment [2] the target is Mitogen-activated protein kinase; ERK1/ERK2 (Homo sapiens) (UniProt P27361+P28482). Kind of experiment: Increase of p44/42 MAPK phosphorylation in human MCF7 cells at 2 uM up to 4 hrs by Western blotting analysis relative to control. In kind it is cell-based. The method, boiled down: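 MCF-7 seeded at 5 × 10⁴/cm² and exposed at 24 h to 2 µM compound for 0, 4, 8, 16 and 24 h. Lysates separated on 12% SDS gels, transferred to nitrocellulose, blocked in 5% milk. Primary antibodies applied overnight at 4 °C, then secondary 1 h at room temperature. Detection by ECL chemiluminescence with β-actin as loading reference.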
Chain of Mitogen-activated protein kinase; ERK1/ERK2 (Homo sapiens) (P27361 whole entry, looked up): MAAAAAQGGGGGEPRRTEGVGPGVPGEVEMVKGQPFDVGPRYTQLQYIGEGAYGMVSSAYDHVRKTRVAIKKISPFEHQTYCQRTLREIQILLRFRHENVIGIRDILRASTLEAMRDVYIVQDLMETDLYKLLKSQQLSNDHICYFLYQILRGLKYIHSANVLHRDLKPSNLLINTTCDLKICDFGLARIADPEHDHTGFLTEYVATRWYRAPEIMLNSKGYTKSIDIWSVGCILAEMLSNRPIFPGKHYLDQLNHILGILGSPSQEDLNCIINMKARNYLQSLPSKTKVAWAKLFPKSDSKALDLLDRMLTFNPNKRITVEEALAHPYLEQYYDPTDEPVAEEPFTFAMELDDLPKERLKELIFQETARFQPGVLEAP
Chain of Mitogen-activated protein kinase; ERK1/ERK2 (Homo sapiens) (P28482 whole entry, looked up): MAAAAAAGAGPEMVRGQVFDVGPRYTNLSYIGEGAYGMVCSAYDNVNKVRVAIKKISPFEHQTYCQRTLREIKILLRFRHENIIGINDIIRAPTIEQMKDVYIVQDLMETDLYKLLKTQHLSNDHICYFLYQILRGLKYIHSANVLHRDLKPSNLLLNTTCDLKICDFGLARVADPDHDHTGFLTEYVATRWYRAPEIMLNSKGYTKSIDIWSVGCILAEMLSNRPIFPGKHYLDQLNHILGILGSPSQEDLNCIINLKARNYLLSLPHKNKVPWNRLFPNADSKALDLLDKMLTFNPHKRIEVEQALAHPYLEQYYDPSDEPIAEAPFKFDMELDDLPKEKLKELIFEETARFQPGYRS

The nature of experiment [3]: Antitumor activity against mouse E0771 cells allografted in C57BL/6 mouse assessed as mean tumor volume at 5 to 15 mg/kg, po measured on day 42 relative to vehicle-treated control. In kind it is functional. To be noted: dose mg/kg 5-15. The method, boiled down:
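C57BL/6 mice (40) injected subcutaneously in the right side with 1 × 10⁶ E0771 cells. At day 9, with tumors at 75 mm³, randomized into four groups of 10 and dosed orally six times with vehicle (1% methylcellulose) or compound at 5, 10 or 15 mg/kg. Tumor volume followed to day 42.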

The subject of experiment [4] is MCF7. The experiment is described as follows: Cytotoxicity against human MCF7 cells after 3 days by SRB assay. The experiment is classed as functional, cell-based. To be noted: MCF7, 72 h. The method, boiled down: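 Cells seeded in quadruplicate at 5 × 10³ cells/cm². Compound added at 24 h over increasing concentrations for 3 days. Cells fixed with cold 10% TCA, stained with 0.4% sulforhodamine B in 1% acetic acid, dye solubilized in 10 mM Tris pH 10.5, OD read at 492 nm. IC50 taken by linear interpolation of the semi-log dose-response curve. DMSO below 0.1% final.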

Experiment [5] deals with MCF7. The experiment is described as follows: Cell cycle arrest in human MCF7 cells assessed as accumulation at G0-G1 phase at 2 uM after 24 hrs by propidium iodide/RNAse staining-based FACS analysis (reference value: 42.34 %). The experiment is classed as functional.
The subject of experiment [6] is MCF7. The experiment is described as follows: Cell cycle arrest in human MCF7 cells assessed as accumulation at S phase at 2 uM after 24 hrs by propidium iodide/RNAse staining-based FACS analysis (reference value: 49.46 %). The experiment is classed as functional. (A flow cytometer gives signals particle by particle.)
Experiment [7] concerns MCF7. The experiment is described as follows: Cell cycle arrest in human MCF7 cells assessed as accumulation at S phase at 3 uM after 24 hrs by propidium iodide/RNAse staining-based FACS analysis (reference value: 49.46 %). In kind it is functional.

As for `C=C1CC[C@@H]2[C@](C)(CCC[C@]2(C)C(=O)OC)[C@H]1Cc1c(C)ccc2c1C(=O)C=CC2=O`, the Activity with MCF7 [1] worked out at 90%; in the experiment with MCF7 [5] it was 66.6%; in the experiment on MCF7 [6], 29.15%; in the experiment on MCF7 [7], 4.25%. Besides, the outcome in experiment [2] was Active. Moreover, in experiment [3], the “fold change (FC)” value is reported as 2.4. Further, the pIC50 (as a rule, −log10 of the IC50, conventionally taken in molar units) in the experiment with MCF7 [4] was 6.46.
